Experimental data published in paper PMC13077713 (Journal of medicinal chemistry, 2025).
Where “and” joins values, the source holds several entries; their conditions need not be identical. Equal values may be shown once. Read-outs that look alike come from different tables or passages of the source.

Experiments:
[1] = system: HBV DNA production in HepAD38 cells; assay: Anti-HBV activity; assay type: cell-based, Hepatitis B virus (HBV); settings: for times less potent than GLP-26: HepAD38 vs GLP-26
[2] = Cytotoxicity, CellTiter 96 cell proliferation assay, PBM cells; assay type: cell-based, human; settings: human, peripheral blood mononuclear (PBM) cells
[3] = Cytotoxicity, CellTiter 96 cell proliferation assay, CEM cells; assay type: cell-based, human; settings: human, CEM T lymphoblast cells
[4] = Cytotoxicity, CellTiter 96 cell proliferation assay, Vero cells; assay type: cell-based, African green monkey; settings: African green monkey, Vero kidney cells
[5] = Cytotoxicity, CellTiter 96 cell proliferation assay, HepG2 cells; assay type: cell-based, human; settings: human, HepG2 hepatocellular carcinoma cells
[6] = system: human peripheral blood mononuclear (PBM) cells; assay: Cytotoxicity, CellTiter 96 cell proliferation assay, PBM cells; assay type: cell-based; settings: read-out: Cytotoxicity, CC50 PBM; PBM cells
[7] = system: human T lymphoblast (CEM) cells; assay: Cytotoxicity, CellTiter 96 cell proliferation assay, CEM cells; assay type: cell-based; settings: read-out: Cytotoxicity, CC50 CEM; CEM cells
[8] = system: African green monkey kidney (Vero) cells; assay: Cytotoxicity, CellTiter 96 cell proliferation assay, Vero cells; assay type: cell-based; settings: read-out: Cytotoxicity, CC50 Vero; Vero cells
[9] = system: human hepatocellular carcinoma (HepG2) cells; assay: Cytotoxicity, CellTiter 96 cell proliferation assay, HepG2 cells; assay type: cell-based; settings: read-out: Cytotoxicity, CC50 HepG2; HepG2 cells
[10] = biological target: T1, Cp149 dimers (Hepatitis B virus genotype D subtype ayw, UniProt P03146); assay: Mass photometry of Cp149 capsid assembly in the presence of CAM; assay type: biochemical, Hepatitis B virus (HBV); settings: ρ = 3, assembled at 30 μM subunits, diluted to 0.18 μM; 57% without CAM
[11] = biological target: T1, Cp149 dimers; assay: Static SAXS of Cp149 capsid assembly in the presence of CAM; assay type: biochemical, Hepatitis B virus (HBV); settings: ρ = 3, undiluted sample, 30 μM dimers; 1.54 cm^−1 without CAM
[12] = biological target: T1, Cp149 dimers; assay: Cryo-electron microscopy classification of Cp149 capsids assembled with CAM; assay type: biochemical, Hepatitis B virus (HBV); settings: ρ = 3 (90 μM), 30 μM Cp149
Method in brief: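 Cp149 was expressed in E. coli BL21 and purified as capsids. These were dissociated with 3 M urea and taken to subunits by SEC. Assembly was triggered manually by mixing 30 μM (1 mg/ml) dimers in 1 mM DTT, 20 mM Tris-HCl pH 7.5 with 200 mM ammonium acetate, with or without 90 μM CAM (ρ = 3). Samples were concentrated 11-fold, imaged by cryo-EM, and particles 2D-classified.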

[13] = biological target: T1, Cp149 dimers; settings: for Rgw (mean radius of gyration, plateau) / 〈N〉w∞ (mean aggregation number at equilibrium) / Associated timescale of Rgw / Associated timescale of 〈N〉w: ρ = 3, 30 μM subunits, 200 mM ammonium acetate; for Rgw (mean radius of gyration, plateau): 37°C, ρ = 0: 176 ± 6 Å; for 〈N〉w∞ (mean aggregation number at equilibrium): ρ = 0: 156 ± 6; for Associated timescale of Rgw: ρ = 0: 237 ± 62 ms; for Associated timescale of 〈N〉w: ρ = 0: 699 ± 138 ms
[14] = biological target: preassembled HBV capsids (Cp149 protein) (Hepatitis B virus genotype D subtype ayw, UniProt P03146); settings: 20 μM CAM
[15] = Hepatitis B virus, HePAD38, read-out: Anti-HBV activity EC50
[16] = Hepatitis B virus, HePAD38, read-out: Anti-HBV activity EC90
[17] = read-out: Anti-HBV activity EC50, HBV DNA production, HepAD38 cells
[18] = read-out: Anti-HBV activity EC90, HBV DNA production, HepAD38 cells

T1 sequence (P03146 1-149): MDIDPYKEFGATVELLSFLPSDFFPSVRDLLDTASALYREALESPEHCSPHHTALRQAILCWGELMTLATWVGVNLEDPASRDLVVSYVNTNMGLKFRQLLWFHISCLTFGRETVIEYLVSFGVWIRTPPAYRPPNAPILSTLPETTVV
preassembled HBV capsids (Cp149 protein), sequence (P03146 1-149): as above

SMILES	EC50 [1, 17]	EC90 [1, 18]	CC50 [6]	CC50 [7]	CC50 [8]	CC50 [9]	further results
Cc1c(C(=O)C(=O)NCc2c[nH]nn2)c(C)n(C)c1C(=O)Nc1ccc(F)c(F)c1 [Compound 7, 4-(2-(((1H-1,2,3-triazol-4-yl)methyl)amino)-2-oxoacetyl)-N-(3,4-difluorophenyl)-1,3,5-trimethyl-1H-pyrrole-2-carboxamide]	–	–	–	–	–	–	EC50 [1, 15]: 0.047 ± 0.042 µM; EC90 [1, 16]: 0.58 ± 0.03 µM; SI: Selectivity index ([1]; toxicity in HepG2 / activity in HepAD38): >2128; CC50 [2]: 74 ± 14 µM; CC50 [3]: 67.8 ± 19.6 µM; CC50 [4]: > 100 µM; CC50 [5]: > 100 µM
CCCCCCCCCCCCn1cc(CNC(=O)C(=O)c2c(C)c(C(=O)Nc3ccc(F)c(F)c3)n(C)c2C)nn1 [Compound 10, N-(3,4-difluorophenyl)-4-(2-(((1-dodecyl-1H-1,2,3-triazol-4-yl)methyl)amino)-2-oxoacetyl)-1,3,5-trimethyl-1H-pyrrole-2-carboxamide]	–	–	–	–	–	–	EC50 [1, 15]: 0.307 ± 0.153 µM; EC90 [1, 16]: 0.97 ± 0.13 µM; CC50 [2]: 1.6 ± 0.6 µM; CC50 [3]: 9.9 ± 4.6 µM; CC50 [4]: 10.4 ± 9 µM; CC50 [5]: 30.5 ± 25.6 µM
Cc1c(C(=O)C(=O)NCc2cn(CCCCCCCCn3cc(CNC(=O)C(=O)c4c(C)c(C(=O)Nc5ccc(F)c(F)c5)n(C)c4C)nn3)nn2)c(C)n(C)c1C(=O)Nc1ccc(F)c(F)c1 [Compound 6b, 4,4’-(2,2’-(((Octane-1,8-diylbis(1H-1,2,3-triazole-1,4-diyl))bis(methylene))bis(azanediyl))bis(2-oxoacetyl))bis(N-(3,4-difluorophenyl)-1,3,5-trimethyl-1H-pyrrole-2-carboxamide)]	0.438 ± 0.211 µM	5.52 µM	> 100 µM	> 100 µM	> 100 µM	> 100 µM	–
Cc1c(C(=O)C(=O)NCc2cn(CCCCCCCCCCn3cc(CNC(=O)C(=O)c4c(C)c(C(=O)Nc5ccc(F)c(F)c5)n(C)c4C)nn3)nn2)c(C)n(C)c1C(=O)Nc1ccc(F)c(F)c1 [Compound 6c, 4,4’-(2,2’-(((Decane-1,10-diylbis(1H-1,2,3-triazole-1,4-diyl))bis(methylene))bis(azanediyl))bis (2-oxoacetyl))bis(N-(3,4-difluorophenyl)-1,3,5-trimethyl-1H-pyrrole-2-carboxamide)]	0.004 ± 0.001 µM	0.14 ± 0.11 µM	> 100 µM	> 100 µM	> 100 µM	> 100 µM	–
C#CCNC(=O)C(=O)c1c(C)c(C(=O)Nc2ccc(F)c(F)c2)n(C)c1C [GLP-26]	0.008 ± 0.001 µM	0.07 ± 0.02 µM	> 100 µM	> 100 µM	30.5 ± 6.7 µM	> 100 µM	capsid-sized events [10]: 27%; SAXS intensity at zero angle I(0) [11]: 1.86 cm⁻¹; larger objects with an ellipsoidal appearance (2D classification) [12]: 17.5%; objects that appeared to be T = 3 capsids (2D classification) [12]: 1.8%; objects very similar to T = 4 capsids (2D classification) [12]: 81.3%; Subunit binding energies −Δg [13]: 10.4 kT; Rgw (mean radius of gyration, plateau) [13]: 180 Å and 180 ± 1Å; 〈N〉w∞ (mean aggregation number at equilibrium) [13]: 190 and 190 ± 11; Associated timescale of Rgw [13]: 116 ± 63 ms; Associated timescale of 〈N〉w [13]: 487 ± 178 ms; Radius (DLS, table) ([14]; 7.5 μM Cp149, 30 min, 1% DMSO control 24.6 ± 3.4): 53.0 ± 13.6 nM; PD (polydispersity) ([14]; 7.5 μM Cp149, 30 min, 1% DMSO control 32.3 ± 18.6): 26.8 ± 9.8%; average particle radius (DLS, text) ([14]; 1% DMSO control 24.6 nm): 53.0 nm
Cc1c(C(=O)C(=O)NCc2cn(CCCCCCCCCCCCCCCCn3cc(CNC(=O)C(=O)c4c(C)c(C(=O)Nc5ccc(F)c(F)c5)n(C)c4C)nn3)nn2)c(C)n(C)c1C(=O)Nc1ccc(F)c(F)c1 [Compound 6f, 4,4’-(2,2’-(((Hexadecane-1,16-diylbis(1H-1,2,3-triazole-1,4-diyl))bis(methylene))bis(azanediyl))bis(2-oxoacetyl))bis(N-(3,4-difluorophenyl)-1,3,5-trimethyl-1H-pyrrole-2-carboxamide)]	0.018 ± 0.011 µM	0.13 ± 0.06 µM	> 100 µM	> 100 µM	> 100 µM	> 100 µM	times less potent than GLP-26 [1]: 2–3 times
Cc1c(C(=O)C(=O)NCc2cn(CCCCCCCCCCCCCCCCCCn3cc(CNC(=O)C(=O)c4c(C)c(C(=O)Nc5ccc(F)c(F)c5)n(C)c4C)nn3)nn2)c(C)n(C)c1C(=O)Nc1ccc(F)c(F)c1 [Compound 6g, 4,4’-(2,2’-(((Octadecane-1,18-diylbis(1H-1,2,3-triazole-1,4-diyl))bis(methylene))bis(azanediyl))bis(2-oxoacetyl))bis(N-(3,4-difluorophenyl)-1,3,5-trimethyl-1H-pyrrole-2-carboxamide)]	0.025 ± 0.024 µM	0.38 ± 0.01 µM	> 100 µM	> 100 µM	> 100 µM	> 100 µM	times less potent than GLP-26 [1]: 2–3 times
Cc1cc(NC(=O)c2cccc(S(=O)(=O)N[C@H]3CCOC3)c2)ccc1F [JNJ-632]	–	–	–	–	–	–	Subunit binding energies −Δg [13]: 15.8 kT; Rgw (mean radius of gyration, plateau) [13]: 176 ± 0.5 Å; 〈N〉w∞ (mean aggregation number at equilibrium) [13]: 150 ± 4; Associated timescale of Rgw [13]: 100 ± 24 ms; Associated timescale of 〈N〉w [13]: 273 ± 46 ms
Cc1c(C(=O)C(=O)NCc2cn(CCCCCCCCCCCCn3cc(CNC(=O)C(=O)c4c(C)c(C(=O)Nc5ccc(F)c(F)c5)n(C)c4C)nn3)nn2)c(C)n(C)c1C(=O)Nc1ccc(F)c(F)c1 [Compound 6d, 4,4’-(2,2’-(((Dodecane-1,12-diylbis(1H-1,2,3-triazole-1,4-diyl))bis (methylene))bis(azanediyl))bis(2-oxoacetyl))bis(N-(3,4-difluorophenyl)-1,3,5-trimethyl-1H-pyrrole-2-carboxamide)]	0.0001 µM	0.008 ± 0.001 µM	63.4 ± 40.6 µM	42.8 ± 0.6 µM	> 100 µM	> 100 µM	times more potent than reference compound GLP-26 ([1]; HepAD38 EC50 vs GLP-26): 80 times
Cc1c(C(=O)C(=O)NCc2cn(CCCCCCn3cc(CNC(=O)C(=O)c4c(C)c(C(=O)Nc5ccc(F)c(F)c5)n(C)c4C)nn3)nn2)c(C)n(C)c1C(=O)Nc1ccc(F)c(F)c1 [Compound 6a, 4,4’-(2,2’-(((Hexane-1,6-diylbis(1H-1,2,3-triazole-1,4-diyl))bis(methylene))bis(azanediyl))bis(2-oxoacetyl))bis(N-(3,4-difluorophenyl)-1,3,5-trimethyl-1H-pyrrole-2-carboxamide)]	0.285 ± 0.021 µM	> 10 µM	> 100 µM	> 100 µM	> 100 µM	> 100 µM	–
